Laboratory results from ChEMBL document CHEMBL3763127, “Design, synthesis and biological evaluation of novel asperphenamate derivatives” (Eur J Med Chem, 2016).
Calls of active or inactive are those of the source. The calls are words filed in the database; no cut-off is given here.

Assays:
[1] = system: MCF7; experiment: Induction of cell cycle arrest in human MCF7 cells assessed as accumulation at G2/M phase at 10 uM after 24 hrs by PI staining-based flow cytometric analysis (reference value: 19.85%); assay type: functional
[2] = system: MCF7; experiment: Potency index, ratio of IC50 for cisplatin to IC50 for test compound for cytotoxicity against human MCF7 cells; assay type: functional
[3] = system: Bel-7402; experiment: Induction of cell cycle arrest in human Bel7402 cells assessed as accumulation at G2/M phase at 20 uM after 72 hrs by PI staining-based flow cytometric analysis (reference value: 22.26%); assay type: functional
[4] = system: HeLa; experiment: Induction of autophagy in human HeLa cells assessed as increase in LC3-2 level at 20 and 40 uM after 48 hrs by Western blot analysis; assay type: functional, cell-based
Procedure, shortened: (§1)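 Cells were treated with or without compound for 48 h: MCF-7 at 5 and 10 µM, HeLa and BEL-7402 at 20 and 40 µM. Total protein (10 µg) in SDS sample buffer (pH 6.8) was run on 8–15% SDS-PAGE and transferred to PVDF. LC3-I/LC3-II were probed with HRP secondary antibody and ECL detection. The assay was repeated at least three times.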

[5] = system: MCF7; experiment: Induction of cell cycle arrest in human MCF7 cells assessed as accumulation at G2/M phase at 10 uM after 48 hrs by PI staining-based flow cytometric analysis (reference value: 19.85%); assay type: functional
[6] = system: MCF7; experiment: Induction of autophagy in human MCF7 cells assessed as increase in LC3-2 level at 5 to 10 uM after 48 hrs by Western blot analysis; assay type: functional, cell-based; procedure, shortened: as §1
[7] = system: MCF7; experiment: Induction of cell cycle arrest in human MCF7 cells assessed as accumulation at S phase at 10 uM after 72 hrs by PI staining-based flow cytometric analysis (reference value: 27.09%); assay type: functional
[8] = system: Bel-7402; experiment: Induction of autophagy in human Bel7402 cells assessed as autophagic cell formation at 40 uM after 72 hrs by MDC staining-based flow cytometric analysis (reference value: 3.94%); assay type: functional
[9] = system: MCF7; experiment: Induction of apoptosis in human MCF7 cells assessed as accumulation at subG1 phase at 10 uM after 72 hrs by PI staining-based flow cytometric analysis (reference value: 2.98%); assay type: functional
[10] = system: MCF7; experiment: Induction of autophagy in human MCF7 cells assessed as increase in autophagosome formation at 5 and 10 uM after 72 hrs by MDC staining-based fluorescence microscopic analysis; assay type: functional, cell-based
[11] = system: MCF7; experiment: Induction of cell cycle arrest in human MCF7 cells assessed as accumulation at G2/M phase at 10 uM after 72 hrs by PI staining-based flow cytometric analysis (reference value: 19.85%); assay type: functional
[12] = system: Bel-7402; experiment: Induction of cell cycle arrest in human Bel7402 cells assessed as accumulation at S phase at 20 uM after 72 hrs by PI staining-based flow cytometric analysis (reference value: 25.01%); assay type: functional
[13] = system: HeLa; experiment: Induction of autophagy in human HeLa cells assessed as autophagic cell formation at 40 uM after 72 hrs by MDC staining-based flow cytometric analysis (reference value: 1.92%); assay type: functional
[14] = system: HeLa; experiment: Induction of autophagy in human HeLa cells assessed as autophagosome accumulation at 20 uM after 72 hrs by MDC staining-based flow cytometric analysis (reference value: 1.92%); assay type: functional
[15] = system: MCF7; experiment: Induction of cell cycle arrest in human MCF7 cells assessed as accumulation at S phase at 10 uM after 24 hrs by PI staining-based flow cytometric analysis (reference value: 27.09%); assay type: functional
[16] = system: Bel-7402; experiment: Induction of autophagy in human Bel7402 cells assessed as increase in autophagosome formation at 20 and 40 uM after 72 hrs by AO staining-based fluorescence microscopic analysis; assay type: functional, cell-based
Procedure, shortened: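 Cells in RPMI 1640/10% FBS were exposed to compound or 0.1% DMSO for 72 h: MCF-7 at 5 and 10 µM, HeLa and BEL-7402 at 20 and 40 µM. They were incubated with […] acridine orange for 15 min, washed with PBS, and acidic vesicles were imaged by inverted fluorescence microscopy.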

[17] = Potency index, ratio of IC50 for cisplatin to IC50 for test compound for cytotoxicity against human Bel7402 cells; assay type: functional, Bel-7402
[18] = system: MCF7; experiment: Induction of cell cycle arrest in human MCF7 cells assessed as accumulation at G0/G1 phase at 10 uM after 24 hrs by PI staining-based flow cytometric analysis (reference value: 50.76%); assay type: functional
[19] = system: HeLa; experiment: Cytotoxicity against human HeLa cells after 3 days by MTT assay; assay type: functional, cell-based; settings: 72 h
Procedure, shortened: (§2)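 MCF-7, HeLa and BEL-7402 cells were grown in RPMI 1640 with 10% heat-inactivated FBS, 1 mM glutamine and penicillin/streptomycin at 37 °C under 5% CO2. They were exposed to compound for 3 days, then read by MTT at 570 nm. Viability was taken as treated/control absorbance, and IC50 was derived from it. Values are mean SD of three independent experiments.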

[20] = system: HeLa; experiment: Induction of cell cycle arrest in human HeLa cells assessed as accumulation at G0/G1 phase at 20 uM after 48 hrs by PI staining-based flow cytometric analysis (reference value: 45.70%); assay type: functional
[21] = system: Bel-7402; experiment: Induction of apoptosis in human Bel7402 cells assessed as accumulation at subG1 phase at 20 uM after 72 hrs by PI staining-based flow cytometric analysis (reference value: 2.87%); assay type: functional
[22] = system: MCF7; experiment: Induction of cell cycle arrest in human MCF7 cells assessed as accumulation at S phase at 10 uM after 48 hrs by PI staining-based flow cytometric analysis (reference value: 27.09%); assay type: functional
[23] = system: HeLa; experiment: Induction of cell cycle arrest in human HeLa cells assessed as accumulation at G2/M phase at 20 uM after 72 hrs by PI staining-based flow cytometric analysis (reference value: 25.44%); assay type: functional
[24] = system: HeLa; experiment: Induction of apoptosis in human HeLa cells assessed as accumulation at subG1 phase at 20 uM after 48 hrs by PI staining-based flow cytometric analysis (reference value: 2.89%); assay type: functional
[25] = system: MCF7; experiment: Induction of cell cycle arrest in human MCF7 cells assessed as accumulation at G0/G1 phase at 10 uM after 72 hrs by PI staining-based flow cytometric analysis (reference value: 50.76%); assay type: functional
[26] = system: Bel-7402; experiment: Induction of autophagy in human Bel7402 cells assessed as increase in LC3-2 level at 20 and 40 uM after 48 hrs by Western blot analysis; assay type: functional, cell-based; procedure, shortened: as §1
[27] = system: MCF7; experiment: Induction of autophagy in human MCF7 cells at 5 uM after 72 hrs by MDC staining-based flow cytometric analysis (reference value: 2.54%); assay type: functional
[28] = system: HeLa; experiment: Induction of apoptosis in human HeLa cells assessed as accumulation at subG1 phase at 20 uM after 72 hrs by PI staining-based flow cytometric analysis (reference value: 2.89%); assay type: functional
[29] = system: Bel-7402; experiment: Induction of autophagy in human Bel7402 cells assessed as autophagic cell formation at 20 uM after 72 hrs by MDC staining-based flow cytometric analysis (reference value: 3.94%); assay type: functional
[30] = system: Bel-7402; experiment: Induction of apoptosis in human Bel7402 cells assessed as accumulation at subG1 phase at 20 uM after 48 hrs by PI staining-based flow cytometric analysis (reference value: 2.87%); assay type: functional
[31] = system: MCF7; experiment: Cytotoxicity against human MCF7 cells after 3 days by MTT assay; assay type: functional, cell-based; settings: MCF7, 72 h; procedure, shortened: as §2

Cc1ccc(S(=O)(=O)N[C@H](Cc2ccccc2)C(=O)OC[C@H](Cc2ccccc2)NC(=O)c2ccccc2)cc1
Activity [1]: 19.09% | Ratio IC50 [2]: 3 | Activity [3]: 22.61% | Activity [4]: Active | Activity [5]: 20.05% | Activity [6]: Active | Activity [7]: 28.08% | Activity [8]: 48.25% | Activity [9]: 3.76% | Activity [10]: Active | Activity [11]: 20.07% | Activity [12]: 26.88% | Activity [13]: 49.37% | Activity [14]: 26.11% | Activity [15]: 24.98% | Activity [16]: Active | Ratio IC50 [17]: 1.6 | Activity [18]: 52.57% | IC50 [19]: 16.8 µM | Activity [20]: 50.15% | Activity [21]: 3.78% | Activity [22]: 28.07% | Activity [23]: 21.52% | Activity [24]: 2.12% | Activity [25]: 48.05% | Activity [26]: Active | Activity [27]: 40.31% | Activity [28]: 2.43% | Activity [29]: 23.66% | Activity [30]: 3.01% | IC50 [31]: 5.87 µM
